Assay outcomes from PubChem.
Diaph act CS: activates diaphorase or chemically reduces, flagging diaphorase assay artifacts. Diaphorase/resazurin coupled assay, resorufin fluorescence, 16 min; active compounds read high; 1 = vehicle wells, 0 = NADH-free wells. activation factor at 20 µM. actives 0.005% (n = 190,000);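 active = diaphorase activity raised at least twofold by the compound at 20 µM; inactive = activation factor below 2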
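Material: Purified diaphorase enzyme from Clostridium kluyveri | Buffer or medium: 50 mM HEPES pH 7.4 with 4.542 mM MgCl2, 0.005% Tween 20 | Times: 16 min enzyme reaction, ambient temperature | Signal: Red resorufin fluorescence at 544/590 nm excitation/emission | Measure: Increased resorufin signal from activators or reducing compounds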
WT yeast gro inh: growth inhibition of WT yeast, mitochondrial fusion screen. actives 2.1% (n = 190,000). inhibition, % at 10 µM. AID 1362. mitochondrial fusion phenotypic screen, WT strain; in the data active = inhibition above about 58%; tested in S. cerevisiae
L major viab: inhibitors of Leishmania major promastigote growth; Leishmania major promastigotes, resazurin fluorescence viability; inhibition, % at 10 µM; actives 9% (n = 200,000); AID 1063; in the data active = inhibition above about 50%;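 note: promastigotes grown with compound for 44 hours at 28 °C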
ROMK mod: modulates human ROMK potassium channel activity | AID 1918 | actives 2% (n = 130,000) | B-score at 10 µM | P48048 | Tet-inducible ROMK, thallium flux fluorescence; actives lie on both sides;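 active = signal ratio slope over the read window, or its plate-corrected B-score, at least 3 SD from the plate mean, either direction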;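 note: B-score of the F/F0 ratio slope over 7 to 12 s after thallium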
Diaphorase inh: inhibits diaphorase or chemically oxidizes, flagging diaphorase assay artifacts; diaphorase resazurin-to-resorufin fluorescence, NADH, 16 min; bacterial (C. kluyveri) enzyme, not human; inhibition, % at 20 µM; actives 0.69% (n = 190,000);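 active = primary screen inhibition at 20 µM above a set limit, cut at about 50% in these data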
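material = Clostridium kluyveri diaphorase enzyme | amount = 0.14 U/mL diaphorase, enzyme working solution | schedule = incubation 16 min, room temperature | detection = fluorescence of resorufin formed from resazurin, Ex 544/Em 590 nm | benchmarks = positive control minus NADH, DMSO neutral control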
KCC2 mod: KCC2 (human) Cl- transport modulation; Q9H2X9; KCC2 cells, thallium flux FluoZin-2 fluorescence; B-score of Tl+ flux slope (higher = more flux/activation; lower = inhibition) at 10 µM; actives 2.2% (n = 190,000);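 active = thallium flux slope and its plate-corrected score both differing from the plate sample mean at a set confidence after two filtering rounds, in either direction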;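 note: slope of fluorescence scaled to starting intensity during 10 to 20 s after thallium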
Hits are given with their value; 0 = inactive; - = no result given. Shown are actives, neighbours in structure and some others; about 12% of the full set was active somewhere.

SMILES	Diaph act CS	WT yeast gro inh	L major viab	ROMK mod	Diaphorase inh	KCC2 mod
CCOc1ccccc1C(=O)Nc1nn[nH]n1	0	0	0	0	0	0
C[C@@H](C(=O)NCc1ccccc1)[C@H]1C[C@]1(C)[C@H](NC(=O)OCc1ccccc1)c1ccccc1	0	0	0	0	0	0
CCCN1C(=O)/C(=C\C=C2/C=CN(CC)c3ccccc32)SC1=S	0	59.2	0	-	0	0
COC(=O)c1cccc(C(=O)N2CCCC(CNC(=O)c3ccccc3Cl)C2)c1 (configuration not stated)	-	-	-	-	-	0
CCC/C(O)=C1\C(=O)CC(c2ccccc2)CC1=NCCc1c(C)[nH]c2ccc(C)cc12 (configuration not stated)	0	0	58	0	0	0
OCCC1CN(C2CSCCSC2)CCN1Cc1ccccc1 (configuration not stated)	0	0	0	-	0	-
C=CCNc1ncnc2c1[nH]c1ccc(Cl)cc12	0	0	100	0	0	0
S=c1nc(C2CC2)[nH]c2ccccc12	0	0	0	-	0	32
CC(=O)Nc1sc(N/N=C/c2ccccc2F)nc1-c1ccc(C)cc1	-	-	-	-	-	0
CCN1CCc2nc(NC(=O)CC(c3ccccc3)c3ccccc3)sc2C1	0	0	56	-	0	0
Cc1cc2ncn(/N=C/c3cccnc3)c2cc1C	0	61	0	0	0	-
CNC(=S)N/N=C(\C)c1ccc(Cl)s1	0	0	0	-	0	13
COc1ccccc1NC(=O)c1c(Nc2ccccc2C)sc(C(=O)Nc2cccc(Cl)c2)c1N	0	0	0	0	0	0
COc1ccc(N2CCN(C(=O)CN(C)S(=O)(=O)c3cc(C)ccc3OC)CC2)cc1	0	0	0	0	0	0
CC(C)Cn1c2c(c(O)c(C(=O)Nn3c(Cc4ccccc4)nc4ccccc4c3=O)c1=O)CCCC2	0	0	73.8	0	0	0
CC1=C(C)C(=O)NC(Nc2nc(C)c3cc(C)cc(C)c3n2)N1 (configuration not stated)	-	-	100	-	-	0
CC(/C=C/c1ccccc1)=N/NC(=O)c1cc([N+](=O)[O-])cc([N+](=O)[O-])c1	0	0	83	-	0	0
COCCN(C(=S)Nc1c(C)cccc1C)C(C)c1cccs1 (configuration not stated)	0	0	56	0	0	0
Cc1[nH]c2ccccc2c1C(=O)COc1ccccc1F	0	0	0	0	0	0
O=C(CSc1cccs1)Nc1cccc2ccccc12	0	0	63.7	0	0	0
COc1cccc(NC(=O)Cc2cccs2)c1	0	0	0	0	0	-
COc1cccc(C(=O)OCCN2CCCCC2)c1	0	0	0	0	0	0
C/C(=C\C(=S)Nc1ccccc1)Nc1ccc2ccccc2c1	0	62	0	0	0	0
COc1ccccc1NC(=O)CC1S/C(=N/N=C2\CCCc3ccccc32)NC1=O (configuration not stated)	0	63	0	-	0	-
CC1CCC(C(=O)c2c(O)c3ccccc3oc2=O)CC1 (configuration not stated)	0	0	99	-	0	0
SMILES	Diaph act CS	WT yeast gro inh	L major viab	ROMK mod	Diaphorase inh	KCC2 mod
CC1(CC(=O)N/N=C/c2ccc(OCc3ccc(Cl)cc3Cl)cc2)OCCCO1	0	77	0	-	0	0
Nc1ccc(C(=O)OCC(=O)Nc2cc([N+](=O)[O-])ccc2F)cc1	0	0	0	-	0	0
O=C(O)CCS(=O)(=O)c1nc(-c2cccs2)cc(C(F)(F)F)n1	0	0	0	0	0	-
Cn1c(CSc2ncccn2)nnc1SCC(=O)N1CCCC1	0	0	0	0	0	0
Cc1cc(OCC(=O)Nc2ccncc2)c(C)cc1Br	0	60	0	0	0	0
O=C(CCc1ccc(S(=O)(=O)N2CCOCC2)cc1)N/N=C/c1ccc(O)c(O)c1O	0	0	0	0	71	0
CCC1CCCCN1c1nc2c(C=O)c(C)nn2c2ccccc12 (configuration not stated)	0	0	0	0	68	0
CCCCNCC(=O)Nc1ccc(NC(=O)CNCCCC)cc1	0	0	0	-	0	0
Cn1c(N/N=C/c2cc3ccccc3nc2Cl)nc2ccccc21	0	69	0	0	0	0
O=C(OC(C(=O)Nc1cc(Cl)cc(Cl)c1)c1ccccc1)C1=COCCO1 (configuration not stated)	0	58.4	0	0	0	0
Nc1nc[nH]c(=O)c1N=Cc1ccccc1	-	-	-	-	-	0
CS(=O)(=O)c1nc(-c2ccc(Br)cc2)cc(-c2ccccc2)c1C#N	0	0	84	-	0	0
CN1C(=S)SC(C)(C)C1(C)NO (configuration not stated)	0	65	0	-	0	-
COc1ccc(C2C(C#N)=C(N)N(Nc3ccccc3)C3=C2C(=O)CC(C)(C)C3)cc1C (configuration not stated)	0	0	86	-	0	0
O=c1c2c([nH]c3ccccc13)CCCCCC2	0	0	64	-	0	0
CCOC(=O)Nc1ccc2c(c1)N(C(=O)CCN1CCN(C)CC1)c1ccccc1S2	0	0	0	-	0	0
CC(C)C(NC(=O)C1CCCCC1)C(=O)NC1=NCCS1 (configuration not stated)	0	0	0	0	0	-
CC(C)c1ccc(CN(C(=O)/C=C/c2ccco2)C2CCS(=O)(=O)C2)cc1 (configuration not stated)	-	-	-	-	-	0
c1ccc(COc2ccc(OCCCn3cncn3)cc2)cc1	0	0	0	0	0	-
COc1ccc(CN2CCN(Cc3csc(C(C)=O)c3)CC2CCO)c(C)c1C (configuration not stated)	0	0	86	0	0	0
COC(=O)c1c(CCl)noc1C(=O)NCC1CCCO1 (configuration not stated)	0	0	100	0	0	0
